The list is a sample of the results.
PGC1a Ac signal = raises PGC1a acetylation signal in U2OS cells. U2OS PGC1a acetylation AlphaScreen, overnight. activation, % at 15.6 µM. hit rate 0.21% among 350,000;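 active = every replicate reaching activation of at least 50%, whatever the mean replicate activation; inconclusive = replicates that disagree or another doubt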;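 note: hits raise the AlphaScreen acetylation signal above neutral controls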
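Test system: U2OS cells expressing flag-PGC1a plus GCN5; Amount: 7000 U2OS cells per well; Compound: single test concentration per compound; Incubation: compound overnight at 37 °C, each detection step 1 h RT; Signal: AlphaScreen lysate read.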
Hep G6PC suppr = hepatocyte G6PC expression change via PGC-1a acetylation activation. shares compounds with PGC1a Ac signal. primary mouse hepatocytes, G6PC mRNA qPCR, forskolin. G6PC suppression (normalized activity, % of positive control; higher = more suppression), % at 26 µM. 240 tested, under 10 active. AID 743463;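 active = dose curves showing G6PC suppression whose half-maximal dose is at most twice the top valid dose; inconclusive = flat curves with moderate negative activity, or unreliable fits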;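 note: G6PC expression relative to GAPDH housekeeping gene as delta delta Ct; 0% = median of neutral control wells and 100% = median of positive control wells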
PCK1 hep suppr = PGC-1a acetylation activators affecting PCK1 expression in hepatocytes. PCK1 expression decrease, unspecified at 26 µM. AID 743465. 230 tested, under 10 active. shares compounds with PGC1a Ac signal. primary mouse hepatocytes, PCK1 mRNA qPCR, forskolin-stimulated;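 active = compounds lowering PCK1 expression whose fitted half-maximal concentration is at most twice the top tested dose; inconclusive = flat fit with moderate opposite-direction effect, or poor fit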;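 note: values are delta delta Ct of PCK1 relative to GAPDH; higher delta delta Ct means lower PCK1 expression so positive values indicate hits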
PGC1a hep suppr = PGC-1a acetylation activators affecting PGC-1a expression in hepatocytes. shares compounds with PGC1a Ac signal. primary mouse hepatocytes, PGC-1a mRNA qPCR, forskolin; top dose 26 µM. max activity (PGC-1a expression decrease), %. 240 tested, under 10 active;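 active = compound lowering PGC-1a expression with fitted half-maximal concentration at most twice its top tested dose; inconclusive = flat curve with moderate opposite-direction effect, or poor fit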;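 note: 0% = neutral control wells median and 100% = positive control wells median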
Active calls of the source: *; i = inactive; ? = inconclusive; [ ] = another dose, or the depositor's remark.

SMILES | PGC1a Ac signal | others
CC(=O)O[C@H]1C[C@@H]2OC3C=C(C)CCC3(C)[C@@]1(C)[C@@]21CO1 (stereo partly specified) | -84
COc1ccc(CC2C(=O)NC(C)C(=O)N(C)C3C(=O)N(C)C(Cc4ccc(O)c(c4)Oc4ccc(cc4)C3O)C(=O)NC(C)C(=O)NC(C)C(=O)N2C)cc1 (stereo unspecified) | -76
CC1CC(C)CC(C)C(O)C(C#N)=CC=CCC(C2CCCC2C(=O)O)OC(=O)CC(O)C(C)C1 (stereo unspecified) | -60
C[C@H]1CCC/C=C/C2C[C@H](O)CC2[C@H](O)/C=C/C(=O)O1 (stereo partly specified) | -72
CC(=O)OC1CC2(O)C3CCC4CC(O)CCC4(C)C3CCC2(C)C1C1=CC(=O)OC1 (stereo unspecified) | -65
CCCCN1C(=O)NC(=O)C2(Cc3c(nc4c(C)cccn4c3=O)N3CCc4ccccc4C32)C1=O (stereo unspecified) | 68*
O=c1[nH]c2ccccc2n1C1CCN(C(CCc2ccccc2)c2nnnn2Cc2ccccc2)CC1 (stereo unspecified) | -103
CCOCCN1CCC(OC(C)=O)C(C)C1 (stereo unspecified) | -42
CCn1cc(C(=O)N2CCOCC2)c2ccccc21 | -59
C[C@H]1CCC/C=C/[C@@H]2C[C@H](O)C[C@H]2[C@H](O)/C=C/C(=O)O1 | -69
COc1ccc(OC(=O)N(C)C[C@H]2OCc3ccccc3-c3c(n(C)c4ccccc34)C(=O)N([C@@H](C)CO)C[C@H]2C)cc1 | 62* | Hep G6PC suppr=13;PCK1 hep suppr=48;PGC1a hep suppr=46
CNc1cc(Cl)c2nonc2c1[N+](=O)[O-] | -68
CC1=CC(=C2C(=O)NC(=S)NC2=O)C=C(C(F)(F)F)N1Cc1ccccc1 | -88
CC(=O)c1c(C)n(C2CCCCC2)c2ccc(O)cc12 | -55
Cc1ccc(N2C(=O)NC(=O)/C(=C/c3ccoc3)C2=O)cc1 | -50
O=c1[nH]c(=S)n(Cc2ccco2)c(O)c1C=NCc1cccs1 | -41
COc1ccc(C(c2ccc(OC)cc2)C(Cl)(Cl)Cl)cc1 | 93*
Oc1ccc2c3c1O[C@H]1[C@@H](O)CC[C@@]4(O)[C@@H](C2)N(CC2CCC2)CC[C@]314 | -57
CC(=O)OC1C(O)C(C)OC(OC2C(OC(=O)C3CCC4C(C3)OC3(CC(OC(=O)/C=C/c5ccccc5)C(C)CO3)C43CO3)OC(C)C(O)C2OC(C)=O)C1O (stereo unspecified) | -78
C[C@@H]1C[C@@H]([C@H](O)CC2CC(=O)NC(=O)C2)C(=O)[C@@H](C)C1 | -73
Cc1ccc2c(c1)CC1(CN2C)C(=O)NC(=O)N(C(C)C)C1=O (stereo unspecified) | 51*
COc1ccc(C(c2nnnn2C2CCCCC2)N2CCC3(CC2)C(=O)NCN3c2ccccc2)cc1 (stereo unspecified) | 120*
CC(O)C1C=CC=CC(=O)OC2CC3OC4C5OC5(C)C(O)CC4(COC(=O)C(O)C(C)CCO1)C2(C)C31CO1 (stereo unspecified) | -87
Cc1ccc(CS(=O)(=O)CCC(=O)N2CCC3(CC2)OCCO3)cc1 | -44
CC12CCC(O)CC1CCC1C2CCC2(C)C(C3=CC(=O)OC3)CCC12O (stereo unspecified) | -80
SMILES | PGC1a Ac signal | others
CN1CCN(Cc2cc(C(C)(C)C)c(O)c(C(C)(C)C)c2)CC1 | 130*
COc1ccc(OC(=O)N(C)C[C@H]2OCc3ccccc3-c3c(n(C)c4ccccc34)C(=O)N([C@H](C)CO)C[C@H]2C)cc1 | 173* | Hep G6PC suppr=1;PCK1 hep suppr=9.7;PGC1a hep suppr=49
O=C1CN=C(c2ccccc2)c2cc([N+](=O)[O-])ccc2N1 | -46
CC1=CC(=O)C2=C(C)C[C@H](O)[C@@H]3[C@H](OC(=O)[C@H]3C)[C@@H]12 | -53
O=c1[nH]c2ccccc2n1C1CCN(C(c2cc3ccccc3o2)c2nnnn2Cc2ccccc2)CC1 (stereo unspecified) | -49
CC1=C(C/C(C)=C/c2ccccc2)/C(=C/CO)[C@@H]2OC(=O)O[C@]2(C)C12CC2 | -43
Cn1ncnc2c(=O)n(C)c(=O)nc1-2 | -100
C1=NCCc2c1[nH]c1ccccc21 | 156*
CCOc1ccccc1N=C1SCCCN1C | -97
O=C1NC2C(=CC(O)C(O)C2O)c2cc3c(cc21)OCO3 (stereo unspecified) | -85
C[C@@H]1CN([C@H](C)CO)C(=O)c2c(c3ccccc3n2C)-c2ccccc2CO[C@@H]1CN(C)C(=O)Oc1ccccc1 | 265*
CNC(=O)c1cccn(Cc2ccc(C(F)(F)F)cc2)c1=O | 68*
Cc1nc2c(=O)n(C)c(=O)nc-2n(C)n1 | -78
N#Cc1ccccc1NC(=O)CN1CC=C(c2ccccc2)CC1 | -47
CC1CCC[C@H](O)CCCCCc2cc(O)cc(O)c2C(=O)O1 (stereo partly specified) | -47
CN1CCN(c2ccc([N+](=O)[O-])c3no[n+]([O-])c23)CC1 | -63
Cc1ccc(OC(=O)N(C)C[C@H]2OCc3ccccc3-c3c(n(C)c4ccccc34)C(=O)N([C@@H](C)CO)C[C@H]2C)cc1 | 82* | Hep G6PC suppr=109[23.5 µM];PCK1 hep suppr=84[23.5 µM];PGC1a hep suppr=104
C[C@@H]1O[C@@H](O[C@H]2C[C@@H](O)[C@]3(CO)[C@H]4[C@H](O)C[C@]5(C)[C@@H](C6=CC(=O)OC6)CC[C@]5(O)[C@@H]4CC[C@]3(O)C2)[C@H](O)[C@H](O)[C@H]1O | -83
O=C1CSC2N1CCNC21CCCCC1 (stereo unspecified) | -42
CSCCC(c1nnnn1-c1c(C)cccc1C)N1CCC(n2c(=O)[nH]c3ccccc32)CC1 (stereo unspecified) | 89* | Hep G6PC suppr=i;PCK1 hep suppr=775;PGC1a hep suppr=149
CC1OC(OC2CC(O)C3(CO)C4C(O)CC5(C)C(C6=CC(=O)OC6)CCC5(O)C4CCC3(O)C2)C(O)C(O)C1O (stereo unspecified) | -81
COc1cccc(C(c2nnnn2C2CCCCC2)N2CCC3(CC2)C(=O)NCN3c2ccccc2)c1OC (stereo unspecified) | 72*
CCOC(=O)C1=Nc2ccccc2/C1=C\c1c(O)n(C)c(=O)n(C)c1=O | -43
CC1=CC2OC3CC4OC(=O)C=CC=CC(C(C)O)OCC(O)C(C)CC(=O)OCC2(CC1O)C4(C)C31CO1 (stereo unspecified) | -81
CC(=O)OC(C)(C)/C=C/C(=O)C(C)(O)C1C(O)CC2(C)C3CC=C4C(CC(O)C(=O)C4(C)C)C3(C)C(=O)CC12C (stereo unspecified) | -70
